Results from ChEMBL document CHEMBL2163307, “Antibiotic optimization and chemical structure stabilization of thiomuracin A” (J Med Chem, 2012).
≈ marks a conversion by molar mass, not a printed value. Calls of active or inactive are those of the source. The calls are words filed in the database; no cut-off is given here.

Legend:
[1] = Antibacterial activity against Clostridium difficile ATCC 43255 by broth microdilution method; type: functional; details: Clostridioides difficile
Summary of the method: (§1)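 MIC by CLSI broth microdilution (M07-A8 for aerobes; M11-A7 for anaerobes).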

Enterococcus faecium = test: Antibacterial activity against Enterococcus faecium 7130724 by broth microdilution method; type: functional; summary of the method: as §1
Streptococcus pyogenes = test: Antibacterial activity against Streptococcus pyogenes ATCC BAA-595 by broth microdilution method; type: functional; summary of the method: as §1
Enterococcus faecalis [2] = test: Antibacterial activity against Enterococcus faecalis ATCC 29212 by broth microdilution method; type: functional; summary of the method: as §1
Staphylococcus aureus [3] = test: Antibacterial activity against methicillin-resistant Staphylococcus aureus isolate AKH Vienna A4.018 by broth microdilution method; type: functional
Summary of the method: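 Broth microdilution MIC following CLSI M07-A8 (2009) and M11-A7 guidelines.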

Enterococcus faecalis [4] = test: Antibacterial activity against Enterococcus faecalis isolate NB04025 infected in iv dosed CD1 mouse assessed as protection from lethal infection after 5 days; type: functional; details: for ED50: 120 h
Summary of the method: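 Female CD1 mice (21−25 g) infected ip with 1 × 10^8 CFU/mouse in 50% sterile rat fecal extract (10−100× minimal lethal dose). Single iv tail-vein bolus immediately after inoculation, several dose levels, six mice per group. Observed 5 days with implanted temperature transponders; moribund mice euthanized. ED50 with 95% CI from day-5 survival by probit analysis.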

Staphylococcus aureus [5] = test: Antibacterial activity against Staphylococcus aureus ATCC 49951 infected in iv dosed CD1 mouse assessed as protection from lethal infection administered 1 hr and 5 hrs post-infection measured after 5 days; type: functional; details: for ED50: ATCC 49951, iv
Summary of the method: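 Female CD1 mice (21−25 g) infected ip with 1 × 10^8 CFU/mouse in 0.9% NaCl (10−100× minimal lethal dose). iv tail-vein bolus at 1 and 5 h post-inoculation, several dose levels, six mice per group. Watched 5 days with body temperature monitoring; moribund animals euthanized. ED50 with 95% CI from day-5 survival by probit analysis.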

Enterococcus faecalis [6] = test: Antibacterial activity against Enterococcus faecalis isolate NB04025; type: functional
[7] = AUC in Sprague-Dawley rat at 1 mg/kg, iv; type: ADME, organism-based; design: dose 1 mg/kg, route intravenous; details: plasma
Summary of the method: (§2)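 Intravenous PK (N = 2) in male Sprague−Dawley rats (220−270 g, about 6−10 weeks old) with dual jugular vein cannulas. Rats were fasted overnight before dosing and for 8 h after. Blood was collected into K2EDTA tubes and plasma was assayed by LC-MS/MS.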

[8] = Clearance in Sprague-Dawley rat at 1 mg/kg, iv; type: ADME, organism-based; design: dose 1 mg/kg, route intravenous; details: in vivo; summary of the method: as §2
Staphylococcus aureus [9] = test: Antibacterial activity against Staphylococcus aureus ATCC 49951; type: functional
[10] = Half life in Sprague-Dawley rat at 1 mg/kg, iv; type: ADME, organism-based; design: dose 1 mg/kg, route intravenous; details: in vivo; summary of the method: as §2
Enterococcus faecalis [11] = test: Ratio of daptomycin ED50 to compound ED50 for Enterococcus faecalis isolate NB04025 infected in iv dosed CD1 mouse; type: functional
Summary of the method: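 Female CD1 mice (21−25 g) infected intraperitoneally with 1 × 10^8 CFU/mouse E. faecalis in 50% sterile rat fecal extract. Single iv tail-vein bolus given immediately after inoculation, at several dose levels, to groups of six mice. Vehicle was 5% DMA, 30% PEG400, 10% cremophor EL, 5% 0.1 N NaOH and 50% pH 7.4 buffer; daptomycin was given in saline. Survival followed 5 days; ED50 with 95% CI by probit analysis of day-5 survival.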

[12] = Volume of distribution at steady state in Sprague-Dawley rat at 1 mg/kg, iv; type: ADME, organism-based; design: dose 1 mg/kg, route intravenous; details: in vivo, read-out: Vdss; summary of the method: as §2
[13] = Solubility of the compound in DMSO solution; type: physicochemical
[14] = Chemical stability of the compound in HCl at room temperature; type: physicochemical; details: buffer
[15] = Chemical stability of the compound in MeOH at room temperature; type: physicochemical
[16] = Chemical stability of the compound in water at 50 degC; type: physicochemical; details: buffer
[17] = Chemical stability of the compound in HCl at 50 degC; type: physicochemical; details: buffer
[18] = Chemical stability of the compound in MeOH at 50 degC; type: physicochemical
[19] = Chemical stability of the compound in water at room temperature; type: physicochemical; details: buffer
[20] = Solubility of the compound in DMF solution; type: physicochemical
Escherichia coli = test: Inhibition of elongation factor Tu-mediated protein synthesis in Escherichia coli S30 extract after 2 hrs by luciferase reporter gene assay
Summary of the method: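 Coupled transcription/translation in E. coli S30 extract with pBESTluc template DNA, methionine-minus and cysteine-minus amino acid mixes, and S30 premix; test agent added as 40× stock in 20 μL reactions. Incubated 2 h at 37 °C; luciferase formed was read by luminescence after adding an equal volume of SteadyGlo reagent. Kirromycin and puromycin were positive controls; ampicillin was the negative control.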

SMILES | MIC [1] [µg/mL] | MIC (Enterococcus faecium) [µg/mL] | MIC (Streptococcus pyogenes) [µg/mL] | MIC (Enterococcus faecalis [2]) [µg/mL] | MIC (Staphylococcus aureus [3]) [µg/mL] | other results
Cc1sc2nc1C(=O)N[C@@H]([C@H](O)c1ccccc1)c1nc(cs1)C(=O)N[C@@H](Cc1ccc(O)cc1)C(=O)N[C@@H]([C@@H](C)[C@@H]1CO1)c1nc(cs1)-c1nc(cs1)-c1nc(-c3nc(C(N)=O)cs3)ccc1-c1nc(cs1)C(=O)N[C@H]2CC(N)=O | 0.003 (≈ 0.0025 µM) | 0.125 (≈ 0.104 µM) | 2 (≈ 1.67 µM) | 0.25 (≈ 0.208 µM) | 0.5 (≈ 0.417 µM) | –
CCCCCCCCCC(=O)N[C@@H](Cc1c[nH]c2ccccc12)C(=O)N[C@H](CC(N)=O)C(=O)N[C@@H](CC(=O)O)C(=O)N[C@@H]1C(=O)NCC(=O)N[C@@H](CCCN)C(=O)N[C@@H](CC(=O)O)C(=O)N[C@H](C)C(=O)N[C@@H](CC(=O)O)C(=O)NCC(=O)N[C@H](CO)C(=O)N[C@@H]([C@H](C)CC(=O)O)C(=O)N[C@@H](CC(=O)c2ccccc2N)C(=O)O[C@@H]1C | – | – | – | – | – | Activity (Enterococcus faecalis [4]): Dose-dependent effect; ED50 (Enterococcus faecalis [4]): 3 mg/kg; Activity (Staphylococcus aureus [5]): Dose-dependent effect; ED50 (Staphylococcus aureus [5]): 0.3 mg/kg
Cc1sc2nc1C(=O)N[C@@H]([C@H](O)c1ccccc1)c1nc(cs1)C(=O)N[C@@H](Cc1ccc(O)cc1)C(=O)N[C@@H]([C@@H](C)[C@@H](O)CCl)c1nc(cs1)-c1nc(cs1)-c1nc(-c3nc(C(N)=O)cs3)ccc1-c1nc(cs1)C(=O)N[C@H]2CC(N)=O | 0.25 (≈ 0.202 µM) | 0.5 (≈ 0.404 µM) | 2 (≈ 1.62 µM) | 0.25 (≈ 0.202 µM) | 0.5 (≈ 0.404 µM) | –
Cc1sc2nc1C(=O)NCc1nc(cs1)C(=O)N[C@@H](Cc1ccc(O)cc1)C(=O)N1C[C@H](O)[C@H](C)[C@H]1c1nc(cs1)-c1nc(cs1)-c1nc(-c3nc(C(N)=O)cs3)ccc1-c1nc(cs1)C(=O)N[C@H]2CC(N)=O | – | 4 (≈ 3.66 µM) | > 32 | 4 (≈ 3.66 µM) | 2 (≈ 1.83 µM) | –
Cc1sc2nc1C(=O)N[C@@H]([C@H](O)c1ccccc1)c1nc(cs1)C(=O)N[C@@H](Cc1ccc(O)cc1)C(=O)N1C[C@H](O)[C@H](C)[C@H]1c1nc(cs1)-c1nc(cs1)-c1nc(-c3nc(C(N)=O)cs3)ccc1-c1nc(cs1)C(=O)N[C@H]2CC(N)=O | < 0.008 | 0.5 (≈ 0.417 µM) | 1 (≈ 0.833 µM) | 0.25 (≈ 0.208 µM) | 0.25 (≈ 0.208 µM) | MIC (Enterococcus faecalis [6]): 0.125 µg/mL (≈ 0.104 µM); Activity (Enterococcus faecalis [4]): Dose-dependent effect; ED50 (Enterococcus faecalis [4]): 1.5 mg/kg; AUC [7]: 1.35 µM·h; clearance [8]: 10.1 mL/min/kg; MIC (Staphylococcus aureus [9]): 1 µg/mL (≈ 0.833 µM); half-life [10]: 3.4 h; Activity (Staphylococcus aureus [5]): Dose-dependent effect; ED50 (Staphylococcus aureus [5]): 8 mg/kg; Ratio ED50 (Enterococcus faecalis [11]): 2; Vd [12]: 0.134 L/kg
Cc1sc2nc1C(=O)N[C@@H]([C@H](O)c1ccccc1)c1nc(cs1)C(=O)N[C@@H](Cc1ccc(O)cc1)C(=O)N[C@@H]([C@@H](C)[C@@H](O)CN)c1nc(cs1)-c1nc(cs1)-c1nc(-c3nc(C(N)=O)cs3)ccc1-c1nc(cs1)C(=O)N[C@H]2CC(N)=O | 1 (≈ 0.821 µM) | 1 (≈ 0.821 µM) | > 32 | 1 (≈ 0.821 µM) | 2 (≈ 1.64 µM) | –
Cc1sc2nc1C(=O)N[C@@H]([C@H](O)c1ccccc1)c1nc(cs1)C(=O)N[C@@H](Cc1ccc(O)cc1)C(=O)N[C@@H]([C@@H](C)[C@@H](O)CO)c1nc(cs1)-c1nc(cs1)-c1nc(-c3nc(C(N)=O)cs3)ccc1-c1nc(cs1)C(=O)N[C@H]2CC(N)=O | 2 (≈ 1.64 µM) | > 32 | > 32 | > 32 | > 32 | –
C=C(NC(=O)C(=C)NC(=O)c1csc(-c2ccc3c(n2)-c2csc(n2)-c2csc(n2)[C@H]([C@@H](C)[C@@H]2CO2)NC(=O)[C@H](Cc2ccc(O)cc2)NC(=O)c2csc(n2)[C@H]([C@H](O)c2ccccc2)NC(=O)c2nc(sc2C)[C@H](CC(N)=O)NC(=O)c2csc-3n2)n1)C(=O)O [THIOMURACIN A] | 0.03 (≈ 0.0224 µM) | 0.5 (≈ 0.373 µM) | 0.5 (≈ 0.373 µM) | 0.5 (≈ 0.373 µM) | 0.5 (≈ 0.373 µM) | solubility [13]: soluble; Stability [14]: Stable; Stability [15]: Stable; Stability [16]: Unstable; Stability [17]: Unstable; Stability [18]: Unstable; Stability [19]: Stable; solubility [20]: soluble
C=C(NC(=O)c1csc(-c2ccc3c(n2)-c2csc(n2)-c2csc(n2)[C@H]([C@@H](C)[C@@H]2CO2)NC(=O)[C@H](Cc2ccc(OC(C)=O)cc2)NC(=O)c2csc(n2)[C@H]([C@H](OC(C)=O)c2ccccc2)NC(=O)c2nc(sc2C)[C@H](CC(N)=O)NC(=O)c2csc-3n2)n1)C(=O)NC(=C)C(=O)OC | > 4 | 32 (≈ 22.3 µM) | > 32 | 32 (≈ 22.3 µM) | > 32 | inhibition (Escherichia coli): inactive
C=C(NC(=O)c1csc(-c2ccc3c(n2)-c2csc(n2)-c2csc(n2)[C@H]([C@@H](C)[C@@H]2CO2)NC(=O)[C@H](Cc2ccc(OC)cc2)NC(=O)c2csc(n2)[C@H]([C@H](O)c2ccccc2)NC(=O)c2nc(sc2C)[C@H](CC(N)=O)NC(=O)c2csc-3n2)n1)C(=O)NC(=C)C(=O)OC | 1 (≈ 0.731 µM) | 8 (≈ 5.85 µM) | > 32 | 8 (≈ 5.85 µM) | > 32 | inhibition (Escherichia coli): inactive
C=C(NC(=O)c1csc(-c2ccc3c(n2)-c2csc(n2)-c2csc(n2)[C@H]([C@@H](C)[C@@H]2CO2)NC(=O)[C@H](Cc2ccc(O)cc2)NC(=O)c2csc(n2)[C@H]([C@H](O)c2ccccc2)NC(=O)c2nc(sc2C)[C@H](CC(N)=O)NC(=O)c2csc-3n2)n1)C(=O)NC(=C)C(=O)OC | 1 (≈ 0.739 µM) | 8 (≈ 5.91 µM) | > 32 | 8 (≈ 5.91 µM) | > 32 | inhibition (Escherichia coli): inactive
